From ChEMBL document CHEMBL3526151, “Reversible disulfide formation of the glutamate carboxypeptidase II inhibitor E2072 results in prolonged systemic exposures in vivo” (Drug Metab Dispos, 2012)

What was measured:
[1] = AUC(0 to last) in Sprague-Dawley rat at 30 mg/kg, po administered via gavage measured under fasted conditions by LC-MS/MS analysis; format: ADME, organism-based; set-up: time 0 - last, dose 30 mg/kg, route oral; conditions: plasma
Outline: (§1)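 Fasted male Sprague-Dawley rats (280–330 g) received 0.1, 1, 10 or 30 mg/kg by oral gavage in 50 mM HEPES buffered saline, pH 7.4. Blood drawn at 0.25–24 h into heparin/NEM tubes; plasma analyzed by LC-MS/MS. Cmax taken as observed. AUC by linear trapezoidal rule with extrapolation by λz. Cl/F and Vd/F reported. Mean ± S.D., n = 4–9.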

[2] = Half life in Sprague-Dawley rat at 10 mg/kg, po administered via gavage measured under fed conditions by LC-MS/MS analysis; format: ADME, organism-based; set-up: dose 10 mg/kg, route oral; conditions: in vivo
[3] = Phase 2 metabolic stability in rat liver microsomes assessed as compound remaining at 10 uM measured for 1 hr by LC-MS/MS analysis; format: ADME; conditions: read-out: Stability
Outline: (§2)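 Glucuronidation in liver microsomes of the named species, 0.5 mg/ml protein, compound at 10 μM final, in 50 mM Tris-HCl pH 7.5 with 8 mM MgCl2 and 25 μg/ml alamethicin. Preincubated at 37°C, then started with 2 mM UDPGA (final); cofactor-free controls run alongside. Duplicate reactions, sampled up to 1 h, quenched with cold acetonitrile plus internal standard; disappearance followed by LC-MS/MS.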

[4] = Cmax in Sprague-Dawley rat kidney at 10 mg/kg/day, po administered for 5 days measured per gm of tissue by LC-MS/MS analysis; format: ADME, organism-based; set-up: dose 10 mg/kg/day, route oral
Outline: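 Male Sprague-Dawley rats were dosed orally with 10 mg/kg/day, either once or daily for 5 days; n = 4 per group. Blood was taken by cardiac puncture and liver, kidney, brain and sciatic nerve were collected at 0–8 h post-dose. Tissues were homogenized in PBS containing NEM at equal volume per gram. NEM-derivatized analyte was extracted with methanol and quantified by LC-MS/MS (1–5000 ng/ml). Cmax is the observed value.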

[5] = Phase 1 metabolic stability in rat liver microsomes assessed as compound remaining at 10 uM measured for 1 hr by LC-MS/MS analysis; format: ADME; conditions: read-out: Stability
Outline: (§3)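 Liver microsomes (0.5 mg/ml) were incubated with 10 µM compound (final) in 100 mM potassium phosphate, pH 7.4. An NADPH-regenerating system was present: 1.3 mM NADPH, 3.3 mM glucose 6-phosphate, 3.3 mM MgCl2, 0.4 U/ml G6PDH and 50 µM sodium citrate. Runs were in duplicate, with samples taken up to 1 h and quenched with acetonitrile containing internal standard. Loss of compound was followed by LC-MS/MS.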

[6] = Volume of distribution in Sprague-Dawley rat at 10 mg/kg, iv administered as bolus injection measured under fasted conditions by LC-MS/MS analysis; format: ADME, organism-based; set-up: dose 10 mg/kg, route intravenous; conditions: in vivo
Outline: (§4)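 Jugular-cannulated male Sprague-Dawley rats, 280–330 g, fasted overnight to 4 h post-dose. Single dose in 50 mM HEPES-buffered saline pH 7.4, by oral gavage or as tail-vein i.v. bolus. Blood into heparin/NEM tubes at 0–24 h. Plasma measured by LC-MS/MS; noncompartmental analysis; Tmax observed; Vd = dose/(AUCinf·λz).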

[7] = Tmax in cynomolgus monkey at 5 mg/kg, po by LC-MS/MS analysis; format: ADME, organism-based, Macaca fascicularis; set-up: dose 5 mg/kg, route oral; conditions: in vivo
Outline: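 Cynomolgus monkeys (n=3) dosed at 5 mg/kg nominal, TCEP-treated 50 mM HEPES solution, either as i.v. bolus (cephalic or saphenous vein) or orally. Arterial cannula blood into heparin/NEM tubes for up to 9 days. Plasma parent and homodisulfide measured by LC-MS/MS; Tmax observed.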

[8] = Cmax in cynomolgus monkey at 5 mg/kg, iv administered as bolus injection by LC-MS/MS analysis; format: ADME, organism-based, Macaca fascicularis; set-up: dose 5 mg/kg, route intravenous; conditions: in vivo
Outline: (§5)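 Cynomolgus monkeys (n = 3) received a nominal 5 mg/kg dose in 50 mM HEPES, TCEP-treated to prevent disulfide formation. Dosing was either an IV bolus via cephalic or saphenous vein or oral. Arterial cannula blood was collected into NEM-containing heparinized tubes for up to 9 days and analyzed by LC-MS/MS. Noncompartmental analysis gave t1/2 = 0.693/λz and F% = dose-normalized mean AUCinf p.o./i.v. ×100.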

[9] = Half life in Sprague-Dawley rat at 1 mg/kg, po administered via gavage measured under fasted conditions by LC-MS/MS analysis; format: ADME, organism-based; set-up: dose 1 mg/kg, route oral; conditions: in vivo
[10] = Apparent volume of distribution in Sprague-Dawley rat at 30 mg/kg, po administered via gavage measured under fasted conditions by LC-MS/MS analysis; format: ADME, organism-based; set-up: dose 30 mg/kg, route oral; conditions: in vivo; outline: as §1
[11] = Elimination half life in cynomolgus monkey at 5 mg/kg, po by LC-MS/MS analysis; format: ADME, organism-based, Macaca fascicularis; set-up: dose 5 mg/kg, route oral; conditions: in vivo, read-out: beta t1/2 (converted); outline: as §5
[12] = Tmax in Sprague-Dawley rat at 0.1 mg/kg, po administered via gavage measured under fasted conditions by LC-MS/MS analysis; format: ADME, organism-based; set-up: dose 0.1 mg/kg, route oral; conditions: in vivo; outline: as §4
[13] = Half life in Sprague-Dawley rat at 30 mg/kg, po administered via gavage measured under fasted conditions by LC-MS/MS analysis; format: ADME, organism-based; set-up: dose 30 mg/kg, route oral; conditions: in vivo
[14] = Volume of distribution in Sprague-Dawley rat at 30 mg/kg, iv administered as bolus injection measured under fasted conditions by LC-MS/MS analysis; format: ADME, organism-based; set-up: dose 30 mg/kg, route intravenous; conditions: in vivo; outline: as §4
[15] = AUC(0 to last) in Sprague-Dawley rat at 10 mg/kg, iv administered as bolus injection measured under fasted conditions by LC-MS/MS analysis; format: ADME, organism-based; set-up: time 0 - last, dose 10 mg/kg, route intravenous; conditions: plasma
Outline: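 Male Sprague-Dawley rats (280–330 g), jugular vein cannulated, fasted overnight until 4 h post-dose. Single tail-vein bolus of 0.1, 1, 10 or 30 mg/kg in 50 mM HEPES buffered saline, pH 7.4. Blood drawn 0–24 h into heparin tubes containing NEM. Plasma quantified by LC-MS/MS after NEM derivatization. Noncompartmental analysis: AUClast by linear trapezoidal rule, Cl = dose/AUC0-∞. Mean ± S.D., n = 4–9.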

[16] = AUC(0 to last) in Sprague-Dawley rat at 10 mg/kg, po administered via gavage measured under fed conditions by LC-MS/MS analysis; format: ADME, organism-based; set-up: time 0 - last, dose 10 mg/kg, route oral; conditions: plasma
Outline: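 Nonfasted male Sprague-Dawley rats given a single 10 mg/kg oral dose in 50 mM HEPES buffered saline, pH 7.4. Plasma collected 0.25–24 h into heparin/NEM tubes and assayed by LC-MS/MS. Noncompartmental parameters derived, including Cl/F and Vd/F. Mean ± S.D., n = 6–9.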

[17] = Phase 2 metabolic stability in mouse liver microsomes assessed as compound remaining at 10 uM measured for 1 hr by LC-MS/MS analysis; format: ADME; conditions: read-out: Stability; outline: as §2
[18] = Phase 1 metabolic stability in human liver microsomes assessed as compound remaining at 10 uM measured for 1 hr by LC-MS/MS analysis; format: ADME; conditions: read-out: Stability; outline: as §3
[19] = Apparent oral clearance in Sprague-Dawley rat at 30 mg/kg, po administered via gavage measured under fasted conditions by LC-MS/MS analysis; format: ADME, organism-based; set-up: dose 30 mg/kg, route oral; conditions: in vivo; outline: as §1
[20] = AUC(0 to last) in Sprague-Dawley rat at 1 mg/kg, po administered via gavage measured under fasted conditions by LC-MS/MS analysis; format: ADME, organism-based; set-up: time 0 - last, dose 1 mg/kg, route oral; conditions: plasma; outline: as §1

AUC(0-t) [1]: 76100 ng·h/mL | half-life [2]: 165 min | remaining at 1 h, 10 µM [3]: > 90% | Cmax [4]: 388 ng/g | remaining at 1 h, 10 µM [5]: > 90% | Vd [6]: 1.43 L/kg | Tmax [7]: 25.2 min | Cmax [8]: 68 µg/mL | half-life [9]: 223 min | Vd/F [10]: 2.39 L/kg | half-life [11]: 574 min | Tmax [12]: 49.8 min | half-life [13]: 189 min | Vd [14]: 1.08 L/kg | AUC(0-t) [15]: 90200 ng·h/mL | AUC(0-t) [16]: 32200 ng·h/mL | remaining at 1 h, 10 µM [17]: > 90% | remaining at 1 h, 10 µM [18]: > 90% | CL/F [19]: 8.5 mL/min/kg | AUC(0-t) [20]: 2610 ng·h/mL
SMILES: O=C(O)c1cccc(-c2cccc(CCS)c2C(=O)O)c1
